Converted amounts (≈) assume the structure as drawn. The source made the active and inactive calls. No cut-off for these calls is given here.
Key:
[1] = system: Staphylococcus aureus; experiment: Antibacterial activity against Staphylococcus aureus ATCC 6538P assessed as diameter of zone inhibition measured after 18 hrs by CLSI disc diffusion method; format: functional
In short: (§1)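 Disc diffusion on Mueller-Hinton II agar. Compounds dissolved in DMSO. Strains stored at -80 °C and subcultured twice on tryptic soy agar before testing. Inhibition zones read after 35 °C, 18 h.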

[2] = system: Pseudomonas aeruginosa; experiment: Antibacterial activity against Pseudomonas aeruginosa ATCC 27853 measured after 18 hrs by CLSI broth dilution method; format: functional; details: ATCC 27853, 18 h
In short: (§2)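 Broth MIC in Mueller-Hinton II broth following CLSI, compounds dissolved in DMSO. Strains subcultured twice on tryptic soy agar before testing. Growth read after 35 °C, 18 h.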

[3] = system: Candida albicans; experiment: Antifungal activity against Candida albicans ATCC 90028 assessed as decrease in fungal cell growth at 0.78 to 12.5 mg/L incubated for 24 hrs by CLSI broth dilution method; format: functional; details: ATCC 90028, 24 h
In short: (§3)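 Yeast broth dilution in RPMI 1640 with 2% glucose, compounds in DMSO. Yeasts pre-grown on Sabouraud dextrose agar. Growth read after 35 °C, 24 h.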

[4] = system: Pichia kudriavzevii; experiment: Antifungal activity against Candida krusei ATCC 6258 assessed as decrease in fungal cell growth at 0.78 to 12.5 mg/L incubated for 24 hrs by CLSI broth dilution method; format: functional; details: ATCC 6258, 24 h; in short: as §3
[5] = system: Candida albicans; experiment: Antifungal activity against Candida albicans ATCC 90028 assessed as diameter of zone inhibition incubated for 24 hrs by CLSI disc diffusion method; format: functional
In short: (§4)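 Yeast disc diffusion on Mueller-Hinton agar supplemented with 2% glucose and 0.5 mg/L methylene blue. Compounds in DMSO. Yeasts subcultured on Sabouraud dextrose agar before testing. Zones read after 35 °C, 24 h.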

[6] = system: Candida parapsilosis; experiment: Antifungal activity against Candida parapsilosis ATCC 22019 assessed as diameter of zone inhibition incubated for 24 hrs by CLSI disc diffusion method; format: functional; in short: as §4
[7] = system: Candida tropicalis; experiment: Antifungal activity against Candida tropicalis IBA 171 assessed as diameter of zone inhibition incubated for 24 hrs by CLSI disc diffusion method; format: functional; in short: as §4
[8] = system: Meyerozyma guilliermondii; experiment: Antifungal activity against Candida guilliermondii IBA 155 assessed as diameter of zone inhibition incubated for 24 hrs by CLSI disc diffusion method; format: functional; in short: as §4
[9] = system: Saccharomyces cerevisiae; experiment: Antifungal activity against Saccharomyces cerevisiae ATCC 9763 diameter of zone inhibition incubated for 24 hrs by CLSI disc diffusion method; format: functional
In short: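 Disc-diffusion run on Mueller-Hinton II agar with 2% glucose and 0.5 mg/L methylene blue, using compounds in DMSO. Yeast was precultured on Sabouraud dextrose agar (24–48 h, 30 °C). Zones read after 24 h at 35 °C.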

[10] = system: Staphylococcus aureus; experiment: Antibacterial activity against Staphylococcus aureus ATCC 6538P measured after 18 hrs by CLSI broth dilution method; format: functional; in short: as §2
[11] = system: Enterococcus faecium; experiment: Antibacterial activity against Enterococcus faecium ATCC 6057 measured after 18 hrs by CLSI broth dilution method; format: functional; details: ATCC 6057, 18 h; in short: as §2
[12] = system: Staphylococcus epidermidis; experiment: Antibacterial activity against Staphylococcus epidermidis ATCC 12228 assessed as diameter of zone inhibition measured after 18 hrs by CLSI disc diffusion method; format: functional; in short: as §1
[13] = system: Enterococcus faecalis; experiment: Antibacterial activity against Enterococcus faecalis ATCC 29212 assessed as diameter of zone inhibition measured after 18 hrs by CLSI disc diffusion method; format: functional; in short: as §1
[14] = system: Enterococcus faecium; experiment: Antibacterial activity against Enterococcus faecium ATCC 6057 assessed as diameter of zone inhibition measured after 18 hrs by CLSI disc diffusion method; format: functional; in short: as §1
[15] = system: Escherichia coli; experiment: Antibacterial activity against Escherichia coli ATCC 25922 measured after 18 hrs by CLSI broth dilution method; format: functional; details: ATCC 25922, 18 h; in short: as §2
[16] = system: Klebsiella pneumoniae; experiment: Antibacterial activity against Klebsiella pneumoniae ATCC 13883 measured after 18 hrs by CLSI broth dilution method; format: functional; details: ATCC 13883, 18 h; in short: as §2
[17] = system: Bordetella bronchiseptica; experiment: Antibacterial activity against Bordetella bronchiseptica ATCC 4617 measured after 18 hrs by CLSI broth dilution method; format: functional; details: ATCC 4617, 18 h; in short: as §2
[18] = system: Acinetobacter baumannii; experiment: Antibacterial activity against Acinetobacter baumannii ATCC 19606 measured after 18 hrs by CLSI broth dilution method; format: functional; details: ATCC 19606, 18 h; in short: as §2
[19] = system: Stenotrophomonas maltophilia; experiment: Antibacterial activity against Stenotrophomonas maltophilia ATCC 13637 measured after 18 hrs by CLSI broth dilution method; format: functional; details: ATCC 13637, 18 h; in short: as §2
[20] = system: Burkholderia cepacia; experiment: Antibacterial activity against Burkholderia cepacia ATCC 25416 measured after 18 hrs by CLSI broth dilution method; format: functional; details: ATCC 25416, 18 h; in short: as §2
[21] = system: Escherichia coli; experiment: Antibacterial activity against Escherichia coli ATCC 25922 assessed as diameter of zone inhibition measured after 18 hrs by CLSI disc diffusion method; format: functional; in short: as §1
[22] = system: Enterobacter cloacae; experiment: Antibacterial activity against Enterobacter cloacae DSM 6234 assessed as diameter of zone inhibition measured after 18 hrs by CLSI disc diffusion method; format: functional; in short: as §1
[23] = system: Pseudomonas aeruginosa; experiment: Antibacterial activity against Pseudomonas aeruginosa ATCC 27853 assessed as diameter of zone inhibition measured after 18 hrs by CLSI disc diffusion method; format: functional, organism-based; in short: as §1
[24] = system: Acinetobacter baumannii; experiment: Antibacterial activity against Acinetobacter baumannii ATCC 19606 assessed as diameter of zone inhibition measured after 18 hrs by CLSI disc diffusion method; format: functional; in short: as §1
[25] = system: Burkholderia cepacia; experiment: Antibacterial activity against Burkholderia cepacia ATCC 25416 assessed as diameter of zone inhibition measured after 18 hrs by CLSI disc diffusion method; format: functional; in short: as §1
[26] = system: Bordetella bronchiseptica; experiment: Antibacterial activity against Bordetella bronchiseptica ATCC 4617 assessed as diameter of zone inhibition measured after 18 hrs by CLSI disc diffusion method; format: functional; in short: as §1
[27] = system: Escherichia coli; experiment: Antibacterial activity against Escherichia coli ATCC 25922 assessed as fold reduction of MIC in presence of efflux pump inhibitor PAbetaN incubated for 18 hrs by CLSI broth microdilution method; format: functional
In short: (§5)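 MICs determined with and without PAβN at 50 mg/L in Mueller-Hinton broth containing 1 mM MgSO₄. 2-fold serial dilutions per CLSI. Fold change taken from the paired MICs after 35 °C, 18 h.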

[28] = system: Klebsiella pneumoniae; experiment: Antibacterial activity against Klebsiella pneumoniae ATCC 13883 assessed as fold reduction of MIC in presence of efflux pump inhibitor PAbetaN incubated for 18 hrs by broth microdilution method; format: functional; in short: as §5
[29] = system: Proteus mirabilis; experiment: Antibacterial activity against Proteus mirabilis ATCC 12453 assessed as fold reduction of MIC in presence of efflux pump inhibitor PAbetaN incubated for 18 hrs by broth microdilution method; format: functional; in short: as §5
[30] = system: Serratia marcescens; experiment: Antibacterial activity against Serratia marcescens ATCC 13880 assessed as fold reduction of MIC in presence of efflux pump inhibitor PAbetaN incubated for 18 hrs by broth microdilution method; format: functional; in short: as §5
[31] = system: Pseudomonas aeruginosa; experiment: Antibacterial activity against Pseudomonas aeruginosa ATCC 27853 assessed as fold reduction of MIC in presence of efflux pump inhibitor PAbetaN incubated for 18 hrs microdilution method; format: functional; in short: as §5
[32] = system: Acinetobacter baumannii; experiment: Antibacterial activity against Acinetobacter baumannii ATCC 19606 assessed as fold reduction of MIC in presence of efflux pump inhibitor PAbetaN incubated for 18 hrs by broth microdilution method; format: functional; in short: as §5
[33] = system: Klebsiella pneumoniae; details: ATCC 13883

| Compound | diameter of the inhibition zone (DIZ) [1] | MIC [2] | MIC [3] | MIC [4] | diameter of the inhibition zone (DIZ) [5] | diameter of the inhibition zone (DIZ) [6] | diameter of the inhibition zone (DIZ) [7] | diameter of the inhibition zone (DIZ) [8] | diameter of the inhibition zone (DIZ) [9] | MIC [10] | MIC [11] | diameter of the inhibition zone (DIZ) [12] | diameter of the inhibition zone (DIZ) [13] | diameter of the inhibition zone (DIZ) [14] | MIC [15] | MIC [16] | MIC [17] | MIC [18] | MIC [19] | MIC [20] | also measured |
| --- | --- | --- | --- | --- | --- | --- | --- | --- | --- | --- | --- | --- | --- | --- | --- | --- | --- | --- | --- | --- | --- |
| C[Si]1(C)OB(O)c2cccc(B(O)O)c21 | 11 mm | > 400 µg/mL | > 400 µg/mL | 50 µg/mL (≈ 225 µM) | inactive | inactive | inactive | inactive | inactive | 400 µg/mL (≈ 1800 µM) | 400 µg/mL (≈ 1800 µM) | 22 mm | inactive | inactive | > 400 µg/mL | > 400 µg/mL | > 400 µg/mL | 400 µg/mL (≈ 1800 µM) | > 400 µg/mL | > 400 µg/mL | diameter of the inhibition zone (DIZ) [21]: inactive; diameter of the inhibition zone (DIZ) [22]: inactive; diameter of the inhibition zone (DIZ) [23]: inactive; diameter of the inhibition zone (DIZ) [24]: inactive; diameter of the inhibition zone (DIZ) [25]: inactive; diameter of the inhibition zone (DIZ) [26]: inactive; fold change (FC) [27]: 4; fold change (FC) [28]: 4; fold change (FC) [29]: 0; fold change (FC) [30]: 2; fold change (FC) [31]: 4; fold change (FC) [32]: 2; DIZ [33]: inactive |
| C[Si]1(C)OB(O)c2c(F)c(F)c(F)c(F)c21 | 17 mm | > 400 µg/mL | 200 µg/mL (≈ 800 µM) | 200 µg/mL (≈ 800 µM) | 15 mm | 21 mm | 13 mm | 14 mm | 35 mm | 25 µg/mL (≈ 100 µM) | 200 µg/mL (≈ 800 µM) | 17 mm | 11 mm | 11 mm | > 400 µg/mL | > 400 µg/mL | 100 µg/mL (≈ 400 µM) | 400 µg/mL (≈ 1600 µM) | 400 µg/mL (≈ 1600 µM) | > 400 µg/mL | diameter of the inhibition zone (DIZ) [21]: 18 mm; diameter of the inhibition zone (DIZ) [22]: inactive; diameter of the inhibition zone (DIZ) [23]: inactive; diameter of the inhibition zone (DIZ) [24]: 12 mm; diameter of the inhibition zone (DIZ) [25]: inactive; diameter of the inhibition zone (DIZ) [26]: 15 mm; fold change (FC) [27]: 32; fold change (FC) [28]: 16; fold change (FC) [29]: 2; fold change (FC) [30]: 4; fold change (FC) [31]: 16; fold change (FC) [32]: 4; DIZ [33]: inactive |
| C[Si]1(C)OB(O)c2ccc(Cl)c(Cl)c21 | 23 mm | > 400 µg/mL | 12.5 µg/mL (≈ 50.6 µM) | 12.5 µg/mL (≈ 50.6 µM) | 33 mm | 28 mm | 31 mm | 47 mm | 36 mm | 6.25 µg/mL (≈ 25.3 µM) | 25 µg/mL (≈ 101 µM) | 22 mm | 21 mm | 28 mm | 400 µg/mL (≈ 1620 µM) | 400 µg/mL (≈ 1620 µM) | 100 µg/mL (≈ 405 µM) | 400 µg/mL (≈ 1620 µM) | 200 µg/mL (≈ 810 µM) | > 400 µg/mL | diameter of the inhibition zone (DIZ) [21]: inactive; diameter of the inhibition zone (DIZ) [22]: inactive; diameter of the inhibition zone (DIZ) [23]: inactive; diameter of the inhibition zone (DIZ) [24]: inactive; diameter of the inhibition zone (DIZ) [25]: inactive; diameter of the inhibition zone (DIZ) [26]: 12 mm; fold change (FC) [27]: 64; fold change (FC) [28]: 32; fold change (FC) [29]: 4; fold change (FC) [30]: 32; fold change (FC) [31]: 64; fold change (FC) [32]: 8; DIZ [33]: inactive |

From ChEMBL document CHEMBL4346672, “Antimicrobial and KPC/AmpC inhibitory activity of functionalized benzosiloxaboroles” (Eur J Med Chem, 2019)
